Hits are enriched below; roughly 3.9% of the tested compounds scored in any of these assays.
CHOP inhibitor = inhibitors of CHOP promoter induction, primary screen, cell-based, unfolded protein response, luciferase reporter. AID 2732, 2010. inhibition, % at 10 µM. 220,000 compounds, 3.8% hits. CHO-K1 CHOP-promoter luciferase, tunicamycin-induced, 15-18 h;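 active = compounds that reduced the stress-induced luciferase reporter signal by more than about 70% of percent inhibition, limit read from the data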;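 note: 0% = tunicamycin plus vehicle and 100% = wells without tunicamycin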
UPR CHOP act = activators of apoptotic CHOP UPR arm, primary screen, cell-based, CHO-CHOP luciferase reporter, luminescence, uHTS; UPR activation; percent of tunicamycin response over DMSO baseline; activation, % at 10 µM; 330,000 compounds, 0.34% hits; AID 449763, 2010;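 active = at 10 µM dose, activation of 40% or more, normalized to positive control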;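 note: 100% = tunicamycin at 10 µg/mL and 0% = DMSO alone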
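System: CHO-CHOP luciferase reporter cell line | Buffer or medium: F12 medium containing 10% fetal bovine serum | Doses: One dose, 10 µM in 0.5% DMSO | Times: 6 h compound exposure at 37 °C after overnight seeding | Signal: Luciferase luminescence | Read-out: % activation vs tunicamycin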
Gli-Sufu antag = Gli-Sufu pathway antagonists, primary screen, luciferase luminescence, Sufu-KO-LIGHT cells, uHTS. inhibition, % at 5 µM. AID 588413, 2011. Sufu-KO-LIGHT fibroblasts, Gli luciferase reporter luminescence. 340,000 compounds, 0.74% hits;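 active = inhibition above about 55%, limit read from the data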;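 note: 0% = DMSO-treated cells and 100% = wells with medium but no cells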
UPR XBP1 act = activators of adaptive XBP1 UPR arm, primary screen, cell-based, CHO-XBP1 luciferase reporter, luminescence, uHTS; IRE1-XBP1 UPR activation; percent of tunicamycin response, DMSO as zero; activation, % at 20 µM; 330,000 compounds, 0.33% hits; AID 463104, 2010;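 active = versus positive control, 20 µM dose yields 30% or more activation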;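 note: 100% = tunicamycin at 10 µg/mL and 0% = DMSO only wells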
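Material: CHO cell line with stable XBP1 luciferase reporter; buffer or medium: F12 medium containing 10% fetal bovine serum; compound: single point, 20 µM final compound, 1% DMSO; incubation: 6 h treatment, 37 °C; measured by: glow luminescence from Steady-Glo reagent; evaluation: activation, % of tunicamycin; control set: tunicamycin high, DMSO low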
697 NFkB inh = inhibitors of PMA/ionomycin-induced NF-kB reporter, 697 cells, primary screen, B-cell NF-kB inhibitor project, cell-based, luminescence, uHTS; 697 B-cell NF-kB luciferase reporter, 16 h; inhibition, % at 4 µM; 330,000 compounds, 0.33% hits; AID 435022, 2010; in the data active = inhibition above about 35%
Jurkat NFkB inh = inhibitors of induced NF-kB luciferase reporter, primary screen, TCR NF-kB activation inhibitor project, cell-based, luminescence, uHTS; Jurkat, PMA/ionomycin-induced NF-kB luciferase reporter; inhibition, % at 4 µM; 330,000 compounds, 0.53% hits; AID 435003, 2010; in the data active = inhibition above about 50%
Jurkat NFkB conf = PMA/ionomycin-induced NF-kB reporter inhibitors, Jurkat retest, confirmation, T-cell NF-kB inhibitor project, cell-based, luminescence, single concentration. shares compounds with Jurkat NFkB inh. Jurkat NF-kB luciferase, 16 h. inhibition, % at 4 µM. 2,700 compounds, 27% hits. AID 435020, 2010;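 active = inhibition reaching about 45% at 4 µM in either replicate, limit read from the data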;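 note: plate controls were PMA/ionomycin stimulated DMSO wells for no effect and unstimulated DMSO wells for full effect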
* hit, by the source's call; . = not tested or not shown.

SMILES | CHOP inhibitor | UPR CHOP act | Gli-Sufu antag | UPR XBP1 act | 697 NFkB inh | Jurkat NFkB inh | Jurkat NFkB conf
COc1cccc(C(=O)Nc2cccc3ccccc23)c1 | . | 2 | -7 | -5 | -3 | 5 | .
CCc1noc(C)c1C(=O)NNC(=O)COc1ccc(C)c(C)c1 | . | 0 | -3 | -2 | 17 | -18 | .
COC(=O)c1ccccc1NC(=O)CSc1nc(-c2ccco2)cc(C(F)(F)F)n1 | . | 0 | 38 | 11 | 0 | 56* | 43
COc1cc(OC)cc(-c2nc3cc(C)ccc3o2)c1 | -3 | 4 | -89 | 4 | -175 | -151 | -72
COC(=O)c1ccc(NC(=O)C(=O)c2cccn2C)cc1 | 28 | -1 | -101 | -8 | -122 | -170 | -105
COC(=O)c1ccc(Nc2cc(C)nc3ccc(C)cc23)cc1 | -21 | 0 | 9 | 0 | -62 | 59* | 29
CC(C)c1ccc(C(=O)N(c2ccccn2)C(C)c2ccco2)cc1 (configuration not stated) | 12 | 5 | -11 | 5 | -46 | -165 | -78
CC(C)C(NC(=O)Cc1ccccc1)C(=O)N1CCN(c2cccc(Cl)c2)CC1 (configuration not stated) | . | 5 | 10 | -4 | -16 | 14 | .
O=C(NCCOc1ccccc1F)c1cc([N+](=O)[O-])ccc1N1CCOCC1 | . | 2 | -6 | -9 | -8 | 57* | 30
CCOC(=O)CSC1=C(C#N)C(c2ccc(C)s2)CC(=O)N1 (configuration not stated) | . | 0 | 48 | 2 | 5 | 57* | 49*
Cc1ccc2nc(C)c(CN3CCN(c4ccc([N+](=O)[O-])cc4Cl)CC3)n2c1 | . | 10 | . | 15 | -26 | 51* | 46*
COc1ccc(S(=O)(=O)N2CCOCC2)cc1NC(=O)C1COc2ccccc2O1 (configuration not stated) | . | 1 | -9 | 0 | -8 | -11 | .
C[n+]1ccn(CC(=O)c2ccc(Br)cc2)c1 | 11 | -2 | -1 | -2 | 8 | -12 | .
Cc1c(C(=O)OCc2ccccc2)[nH]c2c1C(=O)CC(c1ccco1)C2 (configuration not stated) | . | 0 | 51 | 10 | -8 | 63* | 39
O=C(Nc1ccc(Oc2cccnc2)nc1)c1ccc(C(F)(F)F)cc1 | 55 | 5 | 3 | -2 | -42 | 50* | 57*
N#C/C(=C/c1ccc(N2CCOCC2)o1)c1ccc(Br)cc1 | 26 | 4 | 0 | 1 | -8 | -6 | .
COc1ccc2nc(NC(=O)c3ccc4ncsc4c3)sc2c1 | 91* | 6 | -80 | 8 | -203 | -151 | -48
CC(=O)N(c1nnc(-c2ccc(C)cc2)s1)C1CCCC1 | . | 7 | -13 | 3 | -45 | -72 | .
O=C(c1cc([N+](=O)[O-])ccc1N1CCOCC1)N1CCN(c2ccccc2)CC1 | . | 0 | . | 16 | -54 | 74* | 33
COc1ccc(C(=S)N2CCN(c3cccc(Cl)c3)CC2)c(OC)c1 | 28 | 0 | 9 | -2 | -38 | 63* | -5
CCOC(=O)c1[nH]c2c(c1C)C(=O)CC(c1ccco1)C2 (configuration not stated) | . | -2 | 39 | 10 | -42 | 75* | 55*
O=C(Nc1ccc(Cl)c(S(=O)(=O)N2CCOCC2)c1)c1ccc(OCC2CCCO2)cc1 (configuration not stated) | 42 | 1 | 37 | -4 | -36 | 60* | 64*
Cc1ccc(C(NC(=O)c2cccc(S(=O)(=O)N3CCN(C)CC3)c2)c2ccccc2)cc1 (configuration not stated) | . | 0 | 4 | -2 | 22 | 8 | .
O=C(CSc1nc(-c2ccco2)cc(C(F)(F)F)n1)Nc1ccc2c(c1)CCC2 | 13 | 3 | 3 | 4 | 8 | 61* | 24
CC(=O)O/N=C1\C(=O)N(Cc2ccc(C)cc2)c2ccccc21 | 53 | -1 | -5 | -5 | 4 | 9 | .
SMILES | CHOP inhibitor | UPR CHOP act | Gli-Sufu antag | UPR XBP1 act | 697 NFkB inh | Jurkat NFkB inh | Jurkat NFkB conf
COc1ccc(NC(=O)C(=O)NCC2CCCN2S(=O)(=O)c2cccs2)cc1 (configuration not stated) | . | 2 | 3 | 0 | -4 | 65* | 54*
COc1ccc(C(C(=O)NC2CCCCC2)N(C(=O)Cc2c[nH]c3ccccc23)c2ccccc2C)cc1OC (configuration not stated) | 38 | 2 | 4 | -4 | 20 | 7 | .
COc1ccc(-n2cc(-c3ccc(C)cc3)[n+]3c2SCC3)cc1 | -17 | 2 | . | -2 | 23 | 60* | 56*
CC(C)CNC(=O)CSc1n[nH]c(=O)n1CCc1ccccc1 | . | 2 | 5 | -6 | 1 | 5 | .
COc1ccc(F)cc1S(=O)(=O)NCCCn1ccnc1 | . | 0 | 10 | -4 | -7 | 4 | .
COc1ccc(/C=C/c2c([N+](=O)[O-])c(=O)n(C)c(=O)n2C)c(OC)c1 | 20 | 0 | 11 | 2 | -3 | 4 | .
COc1cc(C(=O)Nc2ccc3c(c2)Cc2ccccc2-3)cc(OC)c1OC | 59 | 2 | 14 | 4 | -16 | 54* | 35
CCOc1ccc(N(CC(=O)Nc2ccccc2C)S(=O)(=O)c2c(C)noc2C)cc1 | . | -2 | -2 | 0 | -62 | 58* | 46*
Cc1ccccc1-c1noc(C(C)NC(=O)c2ccco2)n1 (configuration not stated) | . | 1 | -9 | -4 | 15 | 11 | .
O=C(Nc1ccccc1C(F)(F)F)c1cc2ccccc2o1 | . | 5 | -94 | 0 | -189 | -152 | -81
C/C(=N\Nc1ccc2nncn2n1)c1ccccn1 | 56 | -3 | 74* | -2 | -22 | 55* | 32
CCOc1cccc2cc(-c3csc(NC(=O)CCC(=O)NCCN4CCCCC4C)n3)c(=O)oc12 (configuration not stated) | -40 | 3 | 15 | 5 | -57 | -200 | -32
COc1ccccc1-c1cc(C(=O)Nc2cc(C)nn2-c2ccccc2)no1 | . | 0 | -2 | 1 | -50 | 61* | 32
Cc1cc(NS(C)(=O)=O)c(=O)n(Cc2c(F)cccc2Cl)c1 | . | 3 | 0 | 1 | -7 | 3 | .
CN1CCc2c(sc3nc(SCC(=O)NCc4ccco4)n(-c4ccccc4)c(=O)c23)C1 | . | 2 | -26 | 0 | -36 | -9 | .
CCOC(=O)COc1cccc2c(=O)n(CC(=O)NCc3ccccc3)ccc12 | 6 | -1 | 9 | 7 | -6 | 63* | 50
O=c1ccc2cc(S(=O)(=O)N3CCN(c4ccc(Cl)cc4)CC3)ccc2o1 | . | -2 | 7 | -6 | 2 | 10 | .

Compound activity as filed in PubChem BioAssay.
